{"source": "ChEMBL document CHEMBL4011629", "about": "“New Disubstituted Quindoline Derivatives Inhibiting Burkitt's Lymphoma Cell Proliferation by Impeding c-MYC Transcription” (J Med Chem, 2017)", "key": {"[1]": {"assay": "Stabilization of c-Myc Pu27 G-quadruplex DNA (unknown origin) assessed as induction of parallel G-quadruplex formation in presence of K+ ions by CD spectroscopic analysis", "procedure,_shortened": "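CD spectra: Pu27 at 5 μM in 10 mM Tris-HCl pH 7.4 without or with 100 mM KCl, annealed 95 °C 5 min, slow-cooled, kept at 4 °C overnight, with ligand. Scanned 230–400 in a 4 mm quartz cuvette, 1 nm bandwidth and step, 0.5 s/point; buffer baseline subtracted.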"}, "[2]": {"assay": "Binding affinity to 5'-FAM labeled c-Myc Pu27 G-quadruplex DNA (unknown origin) in presence of K+ ions by MST analysis", "procedure,_shortened": "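The DNA was annealed at 95 °C for 5 min, slowly cooled and held at 4 °C overnight. Ligand was run as a 12-point series, 0–20 μM for Pu27 and up to 200 μM for duplex. MST was measured, and KD was fitted to a Hill model from three replicates.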"}, "[3]": {"assay": "Selectivity ratio of Kd for 5'-FAM labeled duplex DNA (unknown origin) to Kd for 5'-FAM labeled c-Myc Pu27 G-quadruplex DNA (unknown origin)", "procedure,_shortened": "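MST binding: FAM-Pu27 or FAM-duplex oligo at 10 μM in 10 mM Tris-HCl pH 7.4 with 150 mM KCl, annealed 95 °C 5 min, slow-cooled, held 4 °C overnight. Ligand titrated as a 12-point series, 0–20 μM for G4 or up to 200 μM for duplex. KD fitted with Hill model; three replicates.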"}, "[4]": {"assay": "Inhibition of NM23-H2 binding to 5'-biotin labeled c-Myc Pu27 G-quadruplex DNA (unknown origin) […] by ELISA", "procedure,_shortened": "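Biotin-Pu27 at 100 nM in 10 mM Tris-HCl pH 7.4 with 100 mM KCl was annealed and captured on streptavidin plates. Compound (serial halving from 50 μM in 3% BSA blocking buffer) was preincubated with 250 nM NM23-H2 for 1 h at 25 °C, then added to the DNA at 4 °C overnight. Bound protein was detected with anti-NM23-H2, an HRP secondary and TMB, read at A450; three replicates, DMSO control.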"}, "Raji [5]": {"test_system": "Raji", "assay": "Effect on NM23-H2 transcription level in human Raji cells up to 4 uM after 12 hrs by RT-PCR method", "type": "functional, cell-based"}, "Homo sapiens [6]": {"organism": "Homo sapiens", "assay": "Stabilization of c-Myc G-quadruplex DNA in human Raji cells assessed as downregulation of c-Myc mRNA level at 2 uM after 12 hrs by RT-PCR method relative to control", "type": "cell-based", "procedure,_shortened": "(§1)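 RAJI, CCRF-CEM and U266B1 grown in RPMI 1640 with 10% fetal calf serum at 37 °C, plated at 1 × 10^6 cells/well overnight, then treated 12 h with 4, 2, 1 or 0.5 μM (DMSO control). RNA (2 μg) reverse-transcribed with oligo dT18/M-MLV; c-MYC, NM23-H2 and β-actin amplified by real-time PCR, checked on 1.5% agarose.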"}, "Homo sapiens [7]": {"organism": "Homo sapiens", "assay": "Stabilization of c-Myc G-quadruplex DNA in human CCRF-CEM cells assessed as downregulation of c-Myc mRNA level at 2 uM after 12 hrs by RT-PCR method relative to control", "type": "cell-based", "procedure,_shortened": "as §1"}, "Homo sapiens [8]": {"organism": "Homo sapiens", "assay": "Stabilization of c-Myc G-quadruplex DNA in human U266B1 cells assessed as downregulation of c-Myc mRNA level up to 4 uM after 12 hrs by RT-PCR method", "type": "cell-based", "procedure,_shortened": "as §1"}, "Homo sapiens [9]": {"organism": "Homo sapiens", "assay": "Stabilization of c-Myc G-quadruplex DNA in human Raji cells assessed as downregulation of c-Myc protein level at 1 uM by Western blot method", "type": "cell-based", "conditions": "TDE = time-dependent effect", "procedure,_shortened": "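Western blot of RAJI cells treated either with 1 μM for 6, 12, 24 and 48 h or with graded concentrations for 6 h. Lysed in 1% NP-40, 50 μg protein/lane on 3–12% SDS-PAGE, nitrocellulose, probed for c-MYC, NM23-H2, GAPDH loading control, HRP secondary with ECL; untreated control, three replicates.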"}, "[10]": {"assay": "Drug uptake in human Raji cells at 1 uM after 6 hrs", "type": "ADME, cell-based"}, "Raji [11]": {"test_system": "Raji", "assay": "Cell cycle arrest in human Raji cells assessed as accumulation at G0/G1 phase after 6 hrs by propidium iodide staining based flow cytometry (reference value: 38.5%)", "type": "functional"}, "Raji [12]": {"test_system": "Raji", "assay": "Cell cycle arrest in human Raji cells assessed as accumulation at G2/M phase after 6 hrs by propidium iodide staining based flow cytometry (reference value: 24.4%)", "type": "functional"}, "Raji [13]": {"test_system": "Raji", "assay": "Cell cycle arrest in human Raji cells assessed as accumulation at G0/G1 phase after 12 hrs by propidium iodide staining based flow cytometry (reference value: 38.5%)", "type": "functional"}, "Raji [14]": {"test_system": "Raji", "assay": "Cell cycle arrest in human Raji cells assessed as accumulation at G2/M phase after 12 hrs by propidium iodide staining based flow cytometry (reference value: 24.4%)", "type": "functional"}, "Raji [15]": {"test_system": "Raji", "assay": "Cell cycle arrest in human Raji cells assessed as accumulation at G0/G1 phase after 24 hrs by propidium iodide staining based flow cytometry (reference value: 38.5%)", "type": "functional"}, "Raji [16]": {"test_system": "Raji", "assay": "Cell cycle arrest in human Raji cells assessed as accumulation at G2/M phase after 24 hrs by propidium iodide staining based flow cytometry (reference value: 24.4%)", "type": "functional"}, "Raji [17]": {"test_system": "Raji", "assay": "Cell cycle arrest in human Raji cells assessed as accumulation at G0/G1 phase after 48 hrs by propidium iodide staining based flow cytometry (reference value: 38.5%)", "type": "functional"}, "Raji [18]": {"test_system": "Raji", "assay": "Cell cycle arrest in human Raji cells assessed as accumulation at G2/M phase after 48 hrs by propidium iodide staining based flow cytometry (reference value: 24.4%)", "type": "functional"}, "Raji [19]": {"test_system": "Raji", "assay": "Induction of apoptosis in human Raji cells assessed as early apoptotic cells at 0.5 uM after 12 hrs by Annexin V-FITC/propidium iodide staining based flow cytometry (reference value: 2.3%)", "type": "functional", "procedure,_shortened": "(§2)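 RAJI cells exposed to compound or control medium for 12 or 48 h were washed in PBS and resuspended in binding buffer. They were stained with FITC annexin V and PI for 15 min in the dark, and fluorescence was measured by flow cytometry.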"}, "Raji [20]": {"test_system": "Raji", "assay": "Induction of apoptosis in human Raji cells assessed as early apoptotic cells at 1 uM after 48 hrs by Annexin V-FITC/propidium iodide staining based flow cytometry (reference value: 1.8%)", "type": "functional", "procedure,_shortened": "as §2"}, "Raji [21]": {"test_system": "Raji", "assay": "Induction of apoptosis in human Raji cells assessed as downregulation of Cyclin D1 expression after 12 hrs by Western blot method", "type": "functional, cell-based", "procedure,_shortened": "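After compound exposure (12 h for cell-cycle and apoptosis markers), RAJI cells were lysed in 1% NP-40 buffer. Protein at 50 μg per lane was run on 3–12% SDS-PAGE and transferred to nitrocellulose. Blots were probed with primary antibodies (GAPDH as loading reference) and detected with an HRP secondary and enhanced chemiluminescence.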"}, "Raji [22]": {"test_system": "Raji", "assay": "Antitumor activity against human Raji cells xenografted in NOD/SCID nude mouse assessed as reduction in tumor volume at 15 mg/kg, ip administered once daily for 2 weeks relative to control", "type": "functional", "procedure,_shortened": "(§3)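 NOD/SCID mice were implanted subcutaneously in the underarm with RAJI cells (5 × 10^6 per 100 μL of RPMI 1640 with 10% serum). Tumours reached […] after 1 week, and mice were then randomised. […] Tumour volume was recorded daily and tumour weight at the end.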"}, "Raji [23]": {"test_system": "Raji", "assay": "Antitumor activity against human Raji cells xenografted in NOD/SCID nude mouse assessed as reduction in tumor weight at 15 to 30 mg/kg, ip administered once daily for 2 weeks relative to control", "type": "functional, organism-based", "procedure,_shortened": "as §3"}}, "note": "The source made the active and inactive calls. The calls are words filed in the database; no cut-off is given here.", "data": [{"smiles": "CN(C)CCCNc1c2ccccc2nc2c1oc1ccc(OCC3CCN(C)CC3)cc12", "values": [{"measurement": "Activity", "setting": "[1]", "value": "Dose-dependent effect"}, {"measurement": "Kd", "setting": "[2]", "value": 1300, "unit": "nM"}, {"measurement": "Selectivity ratio", "setting": "[3]", "value": 8}, {"measurement": "inhibition", "setting": "[4]", "value": "Dose-dependent effect"}, {"measurement": "Activity", "setting": "Raji [5]", "value": "inactive"}, {"measurement": "Activity", "setting": "Homo sapiens [6]", "value": "> 80", "unit": "%"}, {"measurement": "Activity", "setting": "Homo sapiens [7]", "value": "< 20", "unit": "%"}, {"measurement": "Activity", "setting": "Homo sapiens [8]", "value": "inactive"}, {"measurement": "Activity", "setting": "Homo sapiens [9]", "value": "Tde"}, {"measurement": "Drug uptake", "setting": "[10]", "value": "Active"}, {"measurement": "Activity", "setting": "Raji [11]", "value": 50.2, "unit": "%"}, {"measurement": "Activity", "setting": "Raji [12]", "value": 26.8, "unit": "%"}, {"measurement": "Activity", "setting": "Raji [13]", "value": 60.2, "unit": "%"}, {"measurement": "Activity", "setting": "Raji [14]", "value": 29.3, "unit": "%"}, {"measurement": "Activity", "setting": "Raji [15]", "value": 56.3, "unit": "%"}, {"measurement": "Activity", "setting": "Raji [16]", "value": 19.3, "unit": "%"}, {"measurement": "Activity", "setting": "Raji [17]", "value": 57.1, "unit": "%"}, {"measurement": "Activity", "setting": "Raji [18]", "value": 16.6, "unit": "%"}, {"measurement": "Activity", "setting": "Raji [19]", "value": 4.6, "unit": "%"}, {"measurement": "Activity", "setting": "Raji [20]", "value": 52.9, "unit": "%"}, {"measurement": "Activity", "setting": "Raji [21]", "value": "Dose-dependent effect"}, {"measurement": "T/C", "setting": "Raji [22]", "value": 33.3, "unit": "%"}, {"measurement": "Activity", "setting": "Raji [23]", "value": "Active"}]}]}
